Test results: ChEMBL document CHEMBL1240369, “Antiviral efficacy of the novel compound BIT225 against HIV-1 release from human macrophages” (Antimicrob Agents Chemother, 2010)
pEC50: −log10 of the molar value. The source made the active and inactive calls. No cut-off for these calls is given here.

Assays:
[1] = Cytotoxicity against human MDM cells assessed as cell viability at 0 to 10 uM by MTT assay; type: cell-based; details: read-out: Activity
Outline: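 Infected day 14 MDM were exposed to compound, up to 10 μM in parallel antiviral assays or extended to 1,000 μM for TC50. On day 7, half the medium was removed and 100 μg MTT added per well for 5 h at 37°C. Formazan was dissolved in acidified isopropanol with 10% Triton X-100 and A560 read. Viability was expressed vs DMSO controls; TC50 by nonlinear regression (n = 3).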

[2] = Inhibition of Vpu ion channel in HIV1 G-92NG003-G3 in human MDM assessed as inhibition of vrius release; parameters: species or system Human immunodeficiency virus 1
[3] = Inhibition of Vpu ion channel in HIV1 98IN017 in human MDM assessed as inhibition of vrius release; parameters: species or system Human immunodeficiency virus 1
[4] = Inhibition of Vpu ion channel in HIV1 5705.72 in human MDM assessed as inhibition of vrius release; parameters: species or system Human immunodeficiency virus 1
[5] = Inhibition of Vpu ion channel in HIV1 MDR3761 in human MDM assessed as inhibition of vrius release; parameters: species or system Human immunodeficiency virus 1
[6] = Selectivity index, ratio of TC50 for human MDM cells to EC50 for HIV1 Ba-L infected in human MDM cells; type: toxicity, cell-based; details: read-out: Selectivity Index
Outline: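 Day-14 adherence-derived MDM from seronegative donors were infected with HIV-1Ba-L for 3 h, PBS-washed thrice, and cultured in DMEM10+ with compound (10 to 0 μM; DMSO vehicle). EC50 came from nonlinear regression of day-7 supernatant RT activity as % virus control (n = 6, triplicates). TC50 came from day-7 MTT (A560, % DMSO control), range extended to 1,000 μM (n = 3). SI = TC50/EC50.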

[7] = Selectivity index, ratio of TC50 for human MDM cells to EC50 for HIV1 93BR029 infected in human MDM cells; type: toxicity, cell-based; details: read-out: Selectivity Index
Outline: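 Monocytes were adherence-isolated from seronegative PBMC and differentiated in DMEM with 10% human AB serum. Cells were infected with the R5 subtype F primary isolate (PBMC-grown). Antiviral effect was taken versus DMSO-treated controls. Toxicity was measured in parallel by MTT. The index is mean TC50 divided by mean EC50, from in-house experiments, n = 3.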

[8] = Selectivity index, ratio of TC50 for human MDM cells to EC50 for HIV1 98IN017 infected in human MDM cells; type: toxicity, cell-based; details: read-out: Selectivity Index
[9] = Selectivity index, ratio of TC50 for human MDM cells to EC50 for HIV1 5705.72 infected in human MDM cells; type: toxicity, cell-based; details: read-out: Selectivity Index
MDM [10] = test: Inhibition of Vpu ion channel in 0.01 MOI HIV1 Ba-L infected in 7 days differentiated human MDM cells assessed as number of gag copy; type: cell-based; details: Human immunodeficiency virus 1
Outline: (§1)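 MDM differentiated for 7, 10 or 14 days were infected with HIV-1 Ba-L across a range of MOIs, washed three times with PBS and cultured 7 days with 10 μM compound or equal-volume DMSO. On day 7 postinfection, supernatant RT activity was measured (and infectivity on TZM-bl cells). Cell lysates went to real-time PCR for LTR-gag DNA, normalised to albumin copies.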

MDM [11] = test: Inhibition of Vpu ion channel in 0.01 MOI HIV1 Ba-L infected in 14 days differentiated human MDM cells assessed as number of gag copy; type: cell-based; details: Human immunodeficiency virus 1; outline: as §1
MDM [12] = test: Inhibition of Vpu ion channel in 0.05 MOI HIV1 Ba-L infected in 10 days differentiated human MDM cells assessed as number of gag copy; type: cell-based; details: Human immunodeficiency virus 1; outline: as §1
MDM [13] = test: Inhibition of Vpu ion channel in 0.001 to 3 MOI HIV1 Ba-L infected in 7-14 days differentiated human MDM cells assessed as virus inhibition rate measured after 7 days; type: cell-based; details: Human immunodeficiency virus 1; outline: as §1
MDM [14] = test: Inhibition of Vpu ion channel in 0.001 MOI HIV1 Ba-L infected in 14 days differentiated human MDM cells assessed as viral inhibition by TZM-bl infectivity assay; type: cell-based; details: Human immunodeficiency virus 1; outline: as §1
MDM [15] = test: Inhibition of Vpu ion channel in 0.05 MOI HIV1 Ba-L chronically infected in 14 days differentiated human MDM cells assessed as viral inhibition measured after treatment at 11 th day postinfection; type: cell-based; details: Human immunodeficiency virus 1
MDM [16] = test: Inhibition of Vpu ion channel in 0.05 MOI HIV1 Ba-L chronically infected in 7 days differentiated human MDM cells assessed as reverse transcriptase activity after 21 days; type: cell-based; details: Human immunodeficiency virus 1
Outline: (§2)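 Chronic infection model: MDM were incubated with HIV-1 Ba-L for 3 h and left 7 days unwashed, then washed three times and given a single 10 μM dose (DMSO control). Supernatants were sampled routinely for RT activity. In the washout arm, compound was removed and cells kept drug-free for an additional 20 days.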

MDM [17] = test: Inhibition of Vpu ion channel in 0.05 MOI HIV1 Ba-L chronically infected in 7-14 days differentiated human MDM cells assessed as viral inhibition at 10 uM after 7 days post treatment measured after 20 days drug washout period; type: cell-based; details: Human immunodeficiency virus 1; outline: as §2
[18] = tested on: Human immunodeficiency virus 2; test: Antiviral activity against 0.05 MOI HIV2 chronically infected in 7-14 days differentiated human MDM cells assessed as viral inhibition measured after 7 days; type: functional, organism-based
Outline: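 Day 14 MDM from 3 seronegative donors were infected with HIV-2, or with HIV-1 Ba-L as a positive control, at MOI 0.05 for 7 days. Cells were then washed free of extracellular virus and cultured ± 10 μM compound for a further 7 days. Day 28 supernatants were assayed for RT activity by chemiluminescent ELISA, with recombinant RT as the standard.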

[19] = tested on: Human immunodeficiency virus 1; test: Antiviral activity against HIV1 Ba-L in human MDM assessed as inhibition integration of virus to host cell genome at 0.3125 to 10 uM; type: functional, organism-based
[20] = tested on: Human immunodeficiency virus 1; test: Antiviral activity against HIV1 Ba-L in human MDM assessed as inhibition integration of virus to host cell genome at 10 nM; type: functional, organism-based
[21] = tested on: Human immunodeficiency virus 1; test: Antiviral activity against HIV1 Ba-L in human MDM assessed as inhibition integration of virus to host cell genome at 100 nM; type: functional, organism-based
MT2 [22] = test: Inhibition of Vpu ion channel in 0.05 MOI HIV1 infected in MT2 cells assessed as viral inhibition measured after 7 days by […]; details: Human immunodeficiency virus 1
PM1 = test: Inhibition of Vpu ion channel in 0.05 MOI HIV1 NL4-3 infected in PM1 cells assessed as viral inhibition measured after 7 days by […]; details: Human immunodeficiency virus 1
MT2 [23] = test: Inhibition of Vpu ion channel in 0.05 MOI HIV1 NL4-3 infected in MT2 cells assessed as viral inhibition measured at 10 uM after 7 days by […]; details: Human immunodeficiency virus 1
PBMC = test: Inhibition of Vpu ion channel in 0.05 MOI HIV1 NL4-3 infected in human PBMC cells assessed as viral inhibition measured at 10 uM after 7 days by […]; details: Human immunodeficiency virus 1

For `Cn1cc(-c2cccc3cc(C(=O)NC(=N)N)ccc23)cn1`, the viability at up to 10 µM [1] was > 96%, the pEC50 [2] was 5.80 and the pEC50 [3] was 4.37. For the same compound, the pEC50 [4] was 5.29, the pEC50 [5] was 5.29 and the selectivity ratio [6] was 126. For the same compound, the selectivity ratio [7] was 111, the selectivity ratio [8] was 4.8 and the selectivity ratio [9] was 39.3. The Activity (MDM [10]) was 1160, the Activity (MDM [11]) was 98 and the Activity (MDM [12]) was “Active”. For the same compound, the Activity (MDM [13]) was “Active”, the inhibition (MDM [14]) was 90.3% and the inhibition (MDM [15]) was 86.3%. The Activity (MDM [16]) was < 2 U/ml, the Activity (MDM [17]) was “inactive” and the Activity [18] was “inactive”. For the same compound, the Activity [19] was “inactive”, the Activity [20] was “Active” and the Activity [21] was “Active”. The inhibition (MT2 [22]) was 38.8%, the inhibition (PM1) was 93.1% and the inhibition (MT2 [23]) was 24%. The inhibition (PBMC) was 56.8%.
